# Most compounds without a hit are left out; they make up all but 4.9% or so of the library.
# STAT3 act: increases IL-6 driven STAT3 reporter signal; actives 0.91% (n = 190,000); activation (% of control), % at 5.6 µM; AID 871; U3A cells, IL-6 STAT3-luciferase reporter, luminescence; 100% = signal with IL-6 EC80 alone;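 active = activation above the screen-wide mean of compound activation plus 3 SD, cut at about 130% in these data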;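 note: 0% = background luminescence of wells with medium and substrate only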
#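 Material: human U3A cells carrying STAT3-luciferase construct. Measured by: reporter luminescence signal. Timing: compound 1 h, then IL-6 6 h at 37 °C.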
# STAT3 inh-1: inhibitors of IL-6 induced STAT3 signaling; U3A cells, IL-6 STAT3-luciferase reporter, luminescence; host cell line lacks STAT1; inhibition, % at 5.5 µM; AID 862; actives 0.89% (n = 190,000);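 active = inhibition above the mean inhibition across all screened compounds plus 3 SD, cut at about 44% in these data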;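 note: 0% = DMSO only wells and 100% = 100 µM nifuroxazide control wells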
# STAT1 inh: inhibitors of IFN-gamma induced STAT1 signaling | NIH 3T3 STAT1-luciferase reporter, luminescence | inhibition, % at 5.5 µM | actives 0.35% (n = 200,000) | AID 920;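 active = inhibition above a set limit, the mean inhibition across all tested compounds plus 3 SD, cut at about 34% in these data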;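 note: 0% = IFN-gamma with DMSO and 100% = IFN-gamma with 300 µM nifuroxazide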
# STAT1 act: STAT1 signaling activation; NIH 3T3 STAT1-luciferase reporter, IFN-gamma, luminescence; 100% = IFN-gamma alone, no compound; activation (% of control), % at 5.5 µM; actives 2.6% (n = 200,000); AID 932;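 active = activation above the screen-wide mean activation plus 3 SD, cut at about 130% in these data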;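 note: raw ratio to IFN-gamma control signal so 100% means no change and 0% no light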
# FLuc stim CS: affects firefly luciferase, flagging false hits in luciferase stimulation screens; 200,000 tested, under 10 active; P08659; AID 1027; activation factor at 10 µM; ATPlite luciferase biochemical, luminescence, 10 min; 0 = ATP-free wells, 1 = DMSO control;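 active = luciferase activation factor, scaled between plate controls, of at least 2 with compound at 10 µM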
# Target sequence (P08659 whole entry, looked up): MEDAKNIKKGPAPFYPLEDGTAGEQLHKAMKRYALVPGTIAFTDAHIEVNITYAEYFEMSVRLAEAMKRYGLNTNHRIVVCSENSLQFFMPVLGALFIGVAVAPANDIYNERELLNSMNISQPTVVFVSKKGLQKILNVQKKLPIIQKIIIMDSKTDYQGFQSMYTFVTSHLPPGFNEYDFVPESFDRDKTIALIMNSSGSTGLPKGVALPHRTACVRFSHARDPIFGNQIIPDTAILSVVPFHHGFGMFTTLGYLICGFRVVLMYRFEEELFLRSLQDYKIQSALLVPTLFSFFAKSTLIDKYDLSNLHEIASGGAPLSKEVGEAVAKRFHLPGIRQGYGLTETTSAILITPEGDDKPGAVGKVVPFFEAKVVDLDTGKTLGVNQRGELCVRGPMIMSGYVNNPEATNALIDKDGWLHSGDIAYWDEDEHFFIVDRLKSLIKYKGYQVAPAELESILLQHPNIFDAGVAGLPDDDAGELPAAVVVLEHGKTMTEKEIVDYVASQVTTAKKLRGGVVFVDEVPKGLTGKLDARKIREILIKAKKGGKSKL
#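 Material: luciferase plus luciferin reagent, cell-free. Medium: PBS buffer for ATP. Also added: ATP substrate, dispensed from a 10.24 µM working solution in PBS. Doses: test compounds dosed from 2 mM stocks in 100% DMSO. Incubation: 10 min post-reagent at room temperature. Technique: light output (luminescence). Read-out basis: luminescence gain marking luciferase activators.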
# FLuc inh counter: Photinus pyralis luciferase inhibition counter-screen | actives 1.5% (n = 200,000) | ATPLite firefly luciferase biochemical luminescence, 10 min | AID 1006 | inhibition, % at 10 µM;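 active = inhibition above about 50% when tested at 10 µM, limit read from the data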
# STAT3 inh-2: STAT3 inhibition, confirmation assay; inhibition, % at 5.7 µM; AID 1265; shares compounds with STAT3 inh-1; U3A cells, IL-6 STAT3 luciferase reporter, luminescence; cell line lacks STAT1; actives 45% (n = 1,200);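 active = inhibition above the hit cutoff computed for the primary STAT3 screen, cut at about 44% in these data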;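 note: 0% = IL-6 plus DMSO and 100% = IL-6 plus nifuroxazide control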
# NFkB inh 2: counter-screen for STAT3 inhibitors: NF-kappaB inhibition; HEK293T NF-kB luciferase reporter, TNF-alpha induced; AID 1308; actives 36% (n = 1,200); inhibition, % at 5.7 µM; shares compounds with STAT3 inh-1;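 active = inhibition above the mean of solvent-only control wells plus 3 SD, cutoff set per campaign, cut at about 13% in these data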;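 note: 0% = TNF-alpha with DMSO and 100% = TNF-alpha with MG high control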
# STAT1 inh STAT3c: STAT1 inhibition in STAT3 inhibitor counter-screen; shares compounds with STAT3 inh-1; inhibition, % at 5.7 µM; actives 27% (n = 1,200); NIH 3T3 STAT1-luciferase reporter, IFN-gamma induced, luminescence;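 active = inhibition above the mean plus 3 SD of solvent-only control wells, limit set per screening run, cut at about 16% in these data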;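 note: 0% = DMSO with IFN-gamma and 100% = nifuroxazide control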
# The depositor's hits bear a star; / = not tested or not shown; ! = not confirmed by another sample.
SMILES,STAT3 act,STAT3 inh-1,STAT1 inh,STAT1 act,FLuc stim CS,FLuc inh counter,STAT3 inh-2,NFkB inh 2,STAT1 inh STAT3c
c1csc(-c2nnc(-c3ccc(N4CCOCC4)cc3)o2)c1,56,59*,-16,114,0.3,71*,17,-26,-109
Cc1ccc(NCCC(=O)c2cccs2)cc1Cl,123,-21,-11,110,1,-1,/,/,/
N=c1c2c(n(Cc3cccc(Cl)c3)c3c1CCC3)CCCC2,56,54*,32,70,1.1,-8,45*,4,25*
Cc1ccc(CN2CCCC(CO)(Cc3ccccc3C)C2)s1 (stereo not given),105,0,-3,101,1,-4,/,/,/
O=C(N/N=C/c1ccccc1C(=O)O)c1ccc(COc2cccc3cccnc23)cc1,106,-6,-15,112,1,1,/,/,/
c1ccc(-n2ncc3c2ncn2cnnc32)cc1,95,14,1,99,1,2,/,/,/
COc1ccc(-c2csc(N)n2)cc1,108,-5,-21,119,0.8,17,/,/,/
COC(=O)Oc1ccc(/C=N/NC(=O)CSCc2ccccc2Br)cc1OC,55,58*,9,92,1,-4,66*,2,12
O=C(Nc1ccccc1N1CCN(C(=O)c2ccccc2)CC1)c1ccc(Cl)cc1,96,7,10,90,0.7,35,/,/,/
CN(C)c1ccc(N/C=C/C(=O)c2ccco2)cc1,53,60*,31,71,0,96*,25,25*,-22
CC(C)(C)C1CCc2c(C(=O)NNC(=O)/C=C/C(=O)O)csc2C1 (stereo not given),108,-9,5,96,0.9,12,/,/,/
CN1/C(=C\C(=O)C[n+]2ccc(C(=O)c3ccccc3)cc2)C(C)(C)c2ccccc21,57,56*,-2,101,1,-3,61*,-11,-1
COc1ccc(Cc2noc(CN3CCC(c4ccncc4)CC3)n2)cc1OC,53,60*,21,80,1.1,-9,30,14*,5
COc1ccc(/C=N/NC(=S)Nc2cccc(C(=O)O)c2)cc1,36,78*,29,72,0.4,56*,52*,6,-5
CSc1ccc(NC(=O)N2CCN(c3nc4ccccc4s3)CC2)cc1,64,46*,10,91,1.1,-8,46*,5,10
Cc1ccc(C)c(N2CCN(C(=O)Nc3ccc4c(c3)N(C)C(=O)CS4)CC2)c1,65,45*,34,67,1,-4,37,15*,20*
Cc1cc(/C=C\c2nc(O)c([N+](=O)[O-])c(=O)[nH]2)c(C)n1-c1ccccc1,97,8,-5,102,0.6,44,/,/,/
CCN1CCN(/C=N/c2nc3c(s2)CCCC3)CC1,58,52*,-14,113,0.5,48,17,4,-30
Cc1ccc(S(=O)(=O)N(C)c2ccc(C(=O)N3CCN(Cc4ccc5c(c4)OCO5)CC3)cc2)cc1,58,54*,13,88,1,-4,45*,10,0
CCOC(=O)c1ccc(-n2c(CN3CCC(O)CC3)nc3ccc([N+](=O)[O-])cc3c2=O)cc1,94,8,1,99,1.1,-13,/,/,/
CCn1c(SCC(=O)N2CCN(c3ccccc3)CC2)nnc1-c1c[nH]c2ccccc12,64,51*,12,89,1.1,-8,27,-2,2

# Source: PubChem BioAssay
